FAS TE block = inhibitors of human fatty acid synthase thioesterase domain; 360,000 tested, 0.67% active; AID 602261; inhibition, % at 15 µM; recombinant FAS-TE, OMFH fluorogenic substrate, fluorescence endpoint;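 active means compounds whose normalised, plate-corrected inhibition of enzyme fluorescence in the single-dose primary screen is 50% or more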;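 further: 0% = DMSO with enzyme and 100% = substrate without enzyme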
Arrestin-AP2 inh = human beta-arrestin and AP2 interaction inhibition. AID 504490. 340,000 tested, 0.31% active. FITC-arrestin peptide / GST-AP2 beads, flow cytometry; AP2 beta2 appendage carries R879A mutation. inhibition, % at 10 µM;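 active means inhibition above a set limit, near 3 SD of compounds lacking own fluorescence, cut at about 54% in these data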;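 further: plate controls were DMSO wells for no effect and 5 µM unlabelled arrestin peptide for full effect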
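Measured by: flow cytometry, FL1 (488/535 nm); Material: AP2 appendage R879A on GSH beads; Evaluation: percent response; Timing: pre-incubation 12 min, peptide binding 1 h, room temperature; Also added: 50 nM FITC-arrestin peptide; Medium: PBS with 0.05% Tween 20 and 0.1% BSA.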
JMJD2C inh = blocks human GASC-1 demethylase activity. Q9H3R0. GST-JMJD2C(1-420) H3K9me3 demethylation, DELFIA europium. inhibition, % at 2.35 µM. 330,000 tested, 0.069% active;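 active means more than half of a compound's replicate wells show inhibition beyond 50%, single wells judged on their own value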;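 further: signal counts dimethyl H3K9 product captured on neutravidin plate; 0% = median of DMSO wells and 100% = 0.3 times that DMSO median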
SENP1 FRET inh = inhibitors of human SENP1 SUMO protease catalytic domain. Q9P0U3. recombinant SENP1 catalytic domain, CyPet-SUMO1-YPet FRET cleavage. inhibition, % at 10 µM. 360,000 tested, 0.21% active;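 active means inhibition at least 30% at 10 µM, raw YFP signal under a set limit, fluorescence ratio 0.5 to 1.5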;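 further: 0% = enzyme with DMSO and 100% = no enzyme wells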
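material = recombinant human SENP1 catalytic domain, His6-tagged | quantity = 20 pM enzyme | reagent = 25 nM SUMO1 FRET substrate | compound dosing = 10 µM single point, 0.5% DMSO | timing = 50 min enzyme reaction, room temperature, light-protected | detection = FRET, CFP and YFP emission | control set = no-enzyme low, enzyme-DMSO high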
SENP1 conf = confirmation of human SENP1 SUMO protease inhibitors; shares compounds with SENP1 FRET inh; recombinant SENP1, CyPet-SUMO1-YPet FRET cleavage; inhibition, % at 10 µM; 520 tested, 34% active; in the data active means inhibition mostly above about 35%, no sharp cut-off; inactive means mostly below about 32%;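 further: 0% = enzyme with DMSO and 100% = no enzyme control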
SENP1 kinetic = confirmation of human SENP1 SUMO protease inhibitors, kinetic | 520 tested, 26% active | inhibition, % at 10 µM | shares compounds with SENP1 FRET inh | recombinant SENP1, CyPet-SUMO1-YPet FRET kinetic cleavage; in the data active means inhibition mostly above about 32%, no sharp cut-off; inactive means mostly below about 29%;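 further: 0% = DMSO with enzyme and 100% = no enzyme substrate only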
* = called active by the depositor; ? = inconclusive; · = no result shown. Hits are enriched below; roughly 1.1% of the tested compounds scored in any of these assays.

SMILES | FAS TE block | Arrestin-AP2 inh | JMJD2C inh | SENP1 FRET inh | SENP1 conf | SENP1 kinetic
CCOc1cc(N2CCOCC2)c(OCC)cc1NC(=O)CCS(=O)(=O)c1ccc(Cl)cc1 | -2 | 5 | -5 | 37* | 14 | 14
CCOC(=O)N1CCN(C(=O)c2ccc(Cn3c(=S)[nH]c4cc5c(cc4c3=O)OCO5)cc2)CC1 | 6 | 11 | -1 | 0 | · | ·
O=C(NCC1(N2CCCCC2)CCCCC1)c1cccc(NS(=O)(=O)c2ccccc2)c1 | -6 | -7 | 1 | 2 | · | ·
COc1ccc(NC(=O)c2cc(-c3ccc(F)cc3OC)n[nH]2)cc1OC | 3 | · | · | -1 | · | ·
CNC(=S)Nc1cc2oc3ccccc3c2cc1OC | 7 | -1 | -3 | 3 | · | ·
O=C1CC(c2ccccc2)Cc2nc3nc(C(F)(F)F)nn3cc21 (stereo not given) | -5 | 2 | -1 | 63* | 9 | 10
O=C(C(=O)N1CCN(c2ccccc2Cl)CC1)c1c[nH]c2ccccc12 | 5 | 20 | 7 | 2 | · | ·
O=[N+]([O-])c1ccc2[nH]c(O)c(N=Nc3ccc(F)cc3)c2c1 | -7 | -10 | 0 | 56* | 10 | 5
COc1ccc(CC(=O)NNC(=O)c2ccccc2)cc1OC | -6 | 2 | 4 | 0 | · | ·
CCCCC(=O)N(C)c1c(C)nc2ccc(C(=O)Nc3cccc(NS(C)(=O)=O)c3)cn12 | -9 | · | · | -1 | · | ·
CCCCNc1c(-c2cccnc2)nc2nc(C)cc(C)n12 | -9 | · | · | 36* | 19 | 15
O=C(N/N=C/c1ccc(N2CCOCC2)cc1)c1cccs1 | -1 | 10 | 2 | 32* | 15 | 13
Cc1cc2occ(CC(=O)N(CCC(C)C)c3c(N)n(Cc4ccccc4)c(=O)[nH]c3=O)c2cc1C | -8 | 27 | -7 | 0 | · | ·
Cc1sc(-c2ccccn2)nc1OC(=O)c1cccc(Cl)c1Cl | 32 | 13 | 6 | 36* | 38 | 50*
CC1CC(C)CN(CCCNS(=O)(=O)c2ccc3c(c2)oc(=O)n3C)C1 (stereo not given) | -20 | -4 | 1 | 33* | 8 | 6
O=[N+]([O-])c1cccc(/C=C/c2nc(C=Nc3ccccc3)c(O)o2)c1 | -14 | 1 | 7 | 33* | 17 | 18
COc1ccccc1NC(=O)c1ccccc1S(=O)(=O)c1ccccc1[N+](=O)[O-] | -6 | 2 | -5 | 1 | · | ·
CN(C)Cc1cc(C(C)(C)C)cc(N2CCOCC2)c1O | -5 | -5 | · | 2 | · | ·
COc1c(O)cccc1[C@H](O)C1CCN(CCc2ccc(F)cc2)CC1 | -14 | 2 | 10 | 30* | 5 | 11
COc1ccc(-c2ccc3[nH]c4c(c3c2)CCN2C[C@@H]([C@H](C)OC(=O)Nc3cc(Cl)cc(Cl)c3)[C@@H](N(C)C(=O)Nc3cc(Cl)cc(Cl)c3)C[C@@H]42)cc1 | 22 | · | · | -32 | · | ·
CCCSc1ccc([C@H]2N[C@@](Cc3ccccc3)(C(=O)OC)[C@H]3C(=O)N(CC)C(=O)[C@@H]23)cc1 | 30 | 4 | ? | 0 | · | ·
CNS(=O)(=O)c1cccc(C(=O)NCC2(N3CCOCC3)CCCCC2)c1 | -4 | -10 | -5 | -1 | · | ·
Cc1cccc(NC(=O)c2ccc(NCCc3ccccc3)c([N+](=O)[O-])c2)c1 | -12 | -6 | 1 | 86* | 15 | 8
CCN(CC(=O)NCc1cccs1)S(=O)(=O)c1cc(NC(C)=O)ccc1OC | -6 | 4 | -7 | 1 | · | ·
OCCNC(=S)Nc1ccc2nsnc2c1 | -2 | -3 | -5 | 36* | 13 | 17
COc1ccc2sc(/C=C/c3ccccc3O)[n+](C)c2c1 | -8 | -7 | · | 39* | 58* | 40*
CCCC[C@@H]1CNC(=O)C(=O)N1CCc1cccc(F)c1 | -7 | · | · | -1 | · | ·
Nc1c(Br)cc2c([nH]c(=O)c3ccccc32)c1Br | -8 | 2 | · | 3 | · | ·
O=C(O)c1cc(S(=O)(=O)N2CCOCC2)ccc1N1CCCCC1 | -9 | 5 | 8 | 1 | · | ·

Compound activity deposited in PubChem by several laboratories.
